The molecules below were run against T1, Prostaglandin G/H synthase 1 (Ovis aries, UniProt P05979) (assay: Inhibition of ovine COX1 assessed as PGF2alpha level by EIA).
T1 sequence (P05979 whole entry): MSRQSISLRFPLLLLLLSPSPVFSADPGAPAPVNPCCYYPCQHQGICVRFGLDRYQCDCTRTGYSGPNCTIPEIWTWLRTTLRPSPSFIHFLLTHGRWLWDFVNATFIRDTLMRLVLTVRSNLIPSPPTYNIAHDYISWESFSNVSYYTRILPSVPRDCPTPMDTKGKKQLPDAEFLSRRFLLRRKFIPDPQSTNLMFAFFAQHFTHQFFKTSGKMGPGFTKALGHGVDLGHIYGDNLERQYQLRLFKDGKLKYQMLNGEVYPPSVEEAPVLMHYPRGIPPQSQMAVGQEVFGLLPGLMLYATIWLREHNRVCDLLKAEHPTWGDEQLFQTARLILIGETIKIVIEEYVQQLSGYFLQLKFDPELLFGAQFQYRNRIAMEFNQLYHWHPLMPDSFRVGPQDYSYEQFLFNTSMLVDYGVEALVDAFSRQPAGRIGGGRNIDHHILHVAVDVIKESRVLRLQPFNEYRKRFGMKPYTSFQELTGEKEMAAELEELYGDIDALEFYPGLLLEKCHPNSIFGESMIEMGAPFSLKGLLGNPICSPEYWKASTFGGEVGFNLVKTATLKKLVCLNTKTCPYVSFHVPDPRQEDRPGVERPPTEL
Outline: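 Ovine COX-1 with heme in 0.1 M Tris-HCl pH 8.0 (5 mM EDTA, 2 mM phenol); compound at […] (final), 2 min preincubation at 37 °C. Started with arachidonic acid (100 µM), stopped after 2 min with 1 M HCl. PGH2 reduced to PGF2α by stannous chloride and quantified by EIA (18 h, room temperature; Ellman's reagent, 410 nm). IC50 from percent inhibition, mean of two determinations.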
COC1(c2cccc(COc3ccccc3OCc3ccccc3)c2)CCOCC1 gave an IC50 greater than 100 µM. In the case of COC1(c2cccc(COc3ccc(Cl)cc3OCc3ccccc3)c2)CCOCC1, the IC50 is reported as greater than 100 µM. In the case of COC1(c2cccc(CS(=O)(=O)Nc3ccccc3OCc3ccccc3)c2)CCOCC1, the IC50 is reported as 14.8 µM. In the case of COC1(c2cccc(CN(c3ccc([N+](=O)[O-])cc3OCc3ccccc3)S(C)(=O)=O)c2)CCOCC1, the IC50 is reported as 13.5 µM. In the case of COC1(c2cccc(CS(=O)(=O)Nc3ccc(Cl)cc3OCc3ccccc3)c2)CCOCC1, the IC50 is reported as 24.4 µM. For COC1(c2cccc(CN(c3cc(Cl)ccc3OCc3ccccc3)S(C)(=O)=O)c2)CCOCC1, the IC50 was greater than 100 µM. Work on COC1(c2cccc(CS(=O)(=O)Nc3ccc([N+](=O)[O-])cc3OCc3ccccc3)c2)CCOCC1 yielded an IC50 of 7.9 µM. Work on COC1(c2cccc(CS(=O)(=O)Nc3cc(C)ccc3OCc3ccccc3)c2)CCOCC1 yielded an IC50 of 16.5 µM. Work on COC1(c2cccc(CN(c3ccc(Cl)cc3OCc3ccccc3)S(C)(=O)=O)c2)CCOCC1 yielded an IC50 greater than 100 µM. With COC1(c2cccc(CNc3cc(Cl)ccc3OCc3ccccc3)c2)CCOCC1 the IC50 was greater than 100 µM. COC1(c2cccc(CN(c3ccccc3OCc3ccccc3)S(C)(=O)=O)c2)CCOCC1 was tested, and the IC50 was greater than 100 µM. CCOC(=O)c1ccc(OCc2cccc(C3(OC)CCOCC3)c2)c(OCc2ccccc2)c1 was tested, and the IC50 was 44.2 µM. COC1(c2cccc(CS(=O)(=O)Nc3cc(Cl)ccc3OCc3ccccc3)c2)CCOCC1 showed an IC50 of 15.6 µM. Molecule COC1(c2cccc(COc3ccc(Br)cc3OCc3ccccc3)c2)CCOCC1 has an IC50 greater than 100 µM. COC1(c2cccc(CN(c3cc(C)ccc3OCc3ccccc3)S(C)(=O)=O)c2)CCOCC1 gave an IC50 greater than 100 µM. For COC1(c2cccc(CNc3ccc(Cl)cc3OCc3ccccc3)c2)CCOCC1, the IC50 was 34.6 µM. In the case of CS(=O)(=O)Nc1ccc([N+](=O)[O-])cc1Oc1ccccc1 [NIMESULIDE], the IC50 is reported as 6.2 µM. COC1(c2cccc(CNc3cc(C)ccc3OCc3ccccc3)c2)CCOCC1 showed an IC50 greater than 100 µM. CCOC(=O)c1ccc(OCc2ccccc2)c(NS(=O)(=O)Cc2cccc(C3(OC)CCOCC3)c2)c1 showed an IC50 of 11.6 µM. COC1(c2cccc(CNc3ccc([N+](=O)[O-])cc3OCc3ccccc3)c2)CCOCC1 was tested, and the IC50 was 88.8 µM. Molecule COC1(c2cccc(CNc3ccccc3OCc3ccccc3)c2)CCOCC1 has an IC50 greater than 100 µM.
